Activity data for 12 molecules are collected here from ChEMBL document CHEMBL1137341, “Small-molecule inhibitors of histone acetyltransferase activity: identification and biological properties” (2006).

Assay [1] concerns the target Histone acetyltransferase GCN5 (Saccharomyces cerevisiae S288c) (UniProt Q03330). Description: Inhibition of Saccharomyces cerevisiae GCN5 at 0.6 mM. In short, it runs like this:
(§1)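 Yeast strains (wild-type MK839, F221A and E173H GCN5 catalytic mutants, spt20∆) grown at 28 °C with 0.6 mM compound; ten-fold serial dilutions of liquid culture spotted on solid medium. Growth estimated by optical density as arbitrary units.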

Assay [2] has as its system U-937. Description: Inhibition of HAT in human U937 cells at 50 uM. Format: functional. Set-up: scale not given: the % may be the effect or the level left. The procedure, abridged:
(§2)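 Indirect ELISA for acetylated histone H3 using 10 µg U937 nuclear extract per well as HAT source; 90 min incubation with compound (25, 50 or 500 µM) or DMSO control. Acetylated H3 peptide standard curve; expressed as % inhibition relative to untreated extract (100%).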

In assay [3] the test system is U-937. Description: Inhibition of HAT in human U937 cells at 25 uM. The format is functional. More on the design: scale not given: the % may be the effect or the level left. In short, it runs like this:
as §2

Assay [4] has as its system U-937. Description: Inhibition of H3 histone acetylation in human U937 cells at 100 uM. Format: functional, cell-based. In short, it runs like this:
(§3)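 SAHA 5 µM pretreatment of U937 cells for 2 h, then wash and 4 h with vehicle or 100 µM compound. Acetyl-H3 and acetyl-α-tubulin detected by Western blot (50 µg total protein for tubulin, total ERKs as loading control).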

Assay [5] deals with U-937. Nature of the assay: Inhibition of alpha-tubulin acetylation in human U937 cells at 100 uM. The format is functional, cell-based. The procedure, abridged:
as §3

In assay [6] the test system is Saccharomyces cerevisiae. Description: Inhibition of Saccharomyces cerevisiae growth at 0.6 mM. Format: functional, organism-based. In short, it runs like this:
as §1

Assay [7] addresses Histone acetyltransferase GCN5 (Saccharomyces cerevisiae S288c) (UniProt Q03330). Description: Inhibition of GCN5-dependent HIS3-LacZ reporter gene transcription measured as level of beta-galactosidase activity in Saccharomyces cerevisiae. The format is functional. In short, it runs like this: (§4)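 Yeast reporter strains: HIS3-LacZ (yPO14) grown 16 h in SD at 28 °C and then 4 h with 25 mM 3-aminotriazole; GAL10-CYC1-LacZ (yPO1569) grown 16 h in SD, washed, then 4 h in galactose SG medium. Compounds at 0.6 mM. β-Gal activity read in glass-bead extracts normalized to Bradford protein; 1 unit = 1 µmol o-nitrophenol/min.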
(Reporter assays use an easily measured gene product as a stand-in for the process of interest.)

Assay [8] shares this target. Nature of the assay: Inhibition of GCN5-dependent HIS3-LacZ reporter gene transcription measured as level of beta-galactosidase activity in Saccharomyces cerevisiae in presence of 3-aminotriazole. The format is functional.
The test system of assay [9] is Saccharomyces cerevisiae. Nature of the assay: Inhibition of Saccharomyces cerevisiae H3 histone acetylation at 1.5 mM. Format: functional, organism-based. In short, it runs like this:
(§5)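 Wild-type S. cerevisiae grown 16 h in YPD at 28 °C with 0.6, 1 or 1.5 mM compound; gcn5∆ strain run in parallel. Alkaline protein extraction, 15% SDS-PAGE, Western blot with anti-acetyl-H3 and anti-H3 antibodies, ECL detection.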

The test system of assay [10] is U-937. Nature of the assay: Effect on granulocytic differentiation in human U937 cells measured as CD11c expression level at 1 mM after 30 hrs. The format is functional. In short, it runs like this: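 U937 cells (RPMI, 10% FBS, 200 000 cells/mL) exposed 30 h to 1 mM. Stained with PE-conjugated CD11c, 30 min at 4 °C in the dark; PE mouse IgG1 as staining control; propidium iodide 0.25 µg/mL added and PI-positive cells excluded. Reported as percent CD11c-positive cells by FACS.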

Assay [11] has as its system U-937. Nature of the assay: Inhibition of HAT in human U937 cells at 500 uM. Format: functional. More on the design: scale not given: the % may be the effect or the level left. The procedure, abridged:
as §2

Assay [12] relates to U-937. Nature of the assay: Inhibition of alpha-tubulin acetylation in human U937 cells at 2.5 mM. Format: functional, cell-based. The procedure, abridged:
(§6)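 U937 cells pretreated 2 h with 5 µM SAHA, washed, then incubated 4 h with vehicle or compound at 2.5 mM. Western blot for acetylated histone H3 and acetylated α-tubulin (50 µg protein on 10% gels, normalized to total ERKs).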

For assay [13], the system named is Saccharomyces cerevisiae. Nature of the assay: Inhibition of GCN5-independent GAL10-CYC1-LacZ reporter gene transcription measured as level of beta-galactosidase activity in Saccharomyces cerevisiae under galactose induction.
Assay [14] concerns Saccharomyces cerevisiae. Nature of the assay: Inhibition of GCN5-independent GAL10-CYC1-LacZ reporter gene transcription measured as level of beta-galactosidase activity in Saccharomyces cerevisiae. Format: functional, organism-based. The procedure, abridged:
as §4

Assay [15] relates to Saccharomyces cerevisiae. Nature of the assay: Inhibition of Saccharomyces cerevisiae H3 histone acetylation at 0.6 mM. The format is functional, organism-based. In short, it runs like this: as §5
The subject of assay [16] is Saccharomyces cerevisiae. Description: Inhibition of Saccharomyces cerevisiae H3 histone acetylation at 1 mM. Format: functional, organism-based. The procedure, abridged:
as §5

Assay [17] relates to U-937. Description: Cell cycle arrest at G1 phase in human U937 cells at 1 mM after 24 hrs. The format is functional, cell-based. In short, it runs like this: (§7)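 U937 cells in RPMI with 10% FBS and antibiotics, held at 200 000 cells/mL, treated 24 h at 1 mM (DMSO stock). Cell cycle: 2.5 × 10^5 cells in hypotonic buffer with propidium iodide and RNase A, 30 min dark, flow cytometry; three experiments. Apoptosis: Annexin V/propidium iodide double staining by FACS.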

For assay [18], the system named is U-937. Nature of the assay: Induction of apoptosis in human U937 cells at 1 mM after 24 hrs. Format: functional. The procedure, abridged: as §7
The subject of assay [19] is U-937. Nature of the assay: Inhibition of H3 histone acetylation in human U937 cells at 2.5 mM. The format is functional, cell-based. The procedure, abridged:
as §6

Assay [20] relates to Saccharomyces cerevisiae. Nature of the assay: Inhibition of growth of Saccharomyces cerevisiae F221A mutant at 0.6 mM. The format is functional, organism-based. In short, it runs like this:
as §1

Assay [21] has as its system Saccharomyces cerevisiae. Nature of the assay: Inhibition of growth of Saccharomyces cerevisiae E173H mutant at 0.6 mM. The format is functional, organism-based. The procedure, abridged: as §1
Assay [22] concerns Saccharomyces cerevisiae. Description: Inhibition of growth of wild type Saccharomyces cerevisiae MK839 mutant at 0.6 mM. Format: functional, organism-based. In short, it runs like this: as §1
Assay [23] deals with Saccharomyces cerevisiae. Nature of the assay: Inhibition of growth of Saccharomyces cerevisiae spt20delta mutant at 0.6 mM. Format: functional, organism-based. The procedure, abridged:
as §1

The source made the active and inactive calls. The calls are words filed in the database; no cut-off is given here.

Sequence of Histone acetyltransferase GCN5 (Saccharomyces cerevisiae S288c) (Q03330 whole entry): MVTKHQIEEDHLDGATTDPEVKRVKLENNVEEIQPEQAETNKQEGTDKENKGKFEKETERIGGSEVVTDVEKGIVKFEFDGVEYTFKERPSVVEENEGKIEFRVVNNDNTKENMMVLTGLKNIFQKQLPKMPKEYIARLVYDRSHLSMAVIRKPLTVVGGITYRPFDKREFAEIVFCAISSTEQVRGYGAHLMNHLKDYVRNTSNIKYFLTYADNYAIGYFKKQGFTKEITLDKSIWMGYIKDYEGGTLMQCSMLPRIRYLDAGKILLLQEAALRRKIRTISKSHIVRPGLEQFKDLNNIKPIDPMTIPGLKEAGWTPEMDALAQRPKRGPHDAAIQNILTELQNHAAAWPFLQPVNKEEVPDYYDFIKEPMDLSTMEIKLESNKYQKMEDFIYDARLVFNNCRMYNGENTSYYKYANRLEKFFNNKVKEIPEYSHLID

Consider `NC(=O)c1cnc2ccccc2c1`, for which the outcome in assay [1] was inactive.

In the case of `O=C(O)c1cnc2ccccc2c1`, the outcome in assay [1] was inactive.

Consider `CCCCCc1nc2ccccc2c(O)c1C(=O)O`, for which the Activity in [2] is on record as 30%; in assay [3], 24%. For the same molecule, the outcome in assay [4] and in assay [5] was Active.

As for `CCOC(=O)c1ccc2ccccc2c1`, the result in assay [1] was inactive.

For the molecule `CCOC(=O)c1cnc2ccccc2c1`, the result in [6], in assay [1], in assay [7], in assay [8], in assay [9] and in [12] was Active. Further, the outcome in assay [13] was Active. In addition, the Activity in assay [10] stood at 14%; in assay [11], 25%.

As to `Cc1ccc2ccccc2n1`, in assay [1], the result was inactive.

Molecule `COc1cc(/C=C/C(=O)CC(=O)/C=C/c2ccc(O)c(OC)c2)ccc1O` [CURCUMIN] registered an Activity in assay [2] of 17.5%.

Regarding `CCOC(=O)c1c(C)nc2ccccc2c1O`, the outcome in [1] was inactive.

On to `CCOC(=O)c1cc2ccccc2nc1C`, for which the outcome in assay [6], in assay [7], in assay [8], in assay [15], in assay [16] and in [17] was Active. For the same molecule, the outcome in [19] and in assay [12] was Active. The result in assay [14] and in assay [13] was inactive. Besides, the Activity in assay [18] is listed as 27%; in [10], 8.8%; in assay [11], 32%.

Molecule `C=C1C(=O)O[C@H](CCC)[C@H]1C(=O)O` yielded an Activity in assay [2] of 44%.

`C=CC/C=C\C/C=C\CCCCCCCc1cccc(O)c1C(=O)O` [ANACARDIC ACID] yielded an Activity in assay [2] of 15%.

In the case of `CCOC(=O)c1cccnc1C`, the outcome in [1], in assay [20], in [21], in assay [22], in assay [23] and in [7] was inactive. Further, the outcome in assay [8], in assay [14] and in assay [13] was inactive.
